Active and inactive are the calls of the source. The calls are words filed in the database; no cut-off is given here.
What was measured:
[1] = test system: Human immunodeficiency virus 2; assay: Inhibition of HIV2(NIH-Z) isolate; format: functional, organism-based
Method in brief: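 HeLa-JC53-LTR-Luci cells (HIV-1 LTR-driven luciferase) infected with HIV-2 at MOI 0.03, with 1:4 serial compound dilutions (final DMSO 0.2%, 2% FBS medium). Incubated 48 h at 37°C in 5% CO2. Luciferase chemiluminescence read-out.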

[2] = molecular target: DNA polymerase beta (Homo sapiens) (UniProt P06746); assay: Inhibition of human DNA polymerase beta upto 45 uM
[3] = test system: Human immunodeficiency virus 1; assay: Antiviral activity against HIV1 isolate with RT V106I mutation in Hela-JC-53 cells; format: functional
[4] = molecular target: T1, DNA polymerase alpha catalytic subunit (Homo sapiens) (UniProt P09884); assay: Inhibition of human DNA polymerase alpha upto 45 uM
T1 sequence (whole entry): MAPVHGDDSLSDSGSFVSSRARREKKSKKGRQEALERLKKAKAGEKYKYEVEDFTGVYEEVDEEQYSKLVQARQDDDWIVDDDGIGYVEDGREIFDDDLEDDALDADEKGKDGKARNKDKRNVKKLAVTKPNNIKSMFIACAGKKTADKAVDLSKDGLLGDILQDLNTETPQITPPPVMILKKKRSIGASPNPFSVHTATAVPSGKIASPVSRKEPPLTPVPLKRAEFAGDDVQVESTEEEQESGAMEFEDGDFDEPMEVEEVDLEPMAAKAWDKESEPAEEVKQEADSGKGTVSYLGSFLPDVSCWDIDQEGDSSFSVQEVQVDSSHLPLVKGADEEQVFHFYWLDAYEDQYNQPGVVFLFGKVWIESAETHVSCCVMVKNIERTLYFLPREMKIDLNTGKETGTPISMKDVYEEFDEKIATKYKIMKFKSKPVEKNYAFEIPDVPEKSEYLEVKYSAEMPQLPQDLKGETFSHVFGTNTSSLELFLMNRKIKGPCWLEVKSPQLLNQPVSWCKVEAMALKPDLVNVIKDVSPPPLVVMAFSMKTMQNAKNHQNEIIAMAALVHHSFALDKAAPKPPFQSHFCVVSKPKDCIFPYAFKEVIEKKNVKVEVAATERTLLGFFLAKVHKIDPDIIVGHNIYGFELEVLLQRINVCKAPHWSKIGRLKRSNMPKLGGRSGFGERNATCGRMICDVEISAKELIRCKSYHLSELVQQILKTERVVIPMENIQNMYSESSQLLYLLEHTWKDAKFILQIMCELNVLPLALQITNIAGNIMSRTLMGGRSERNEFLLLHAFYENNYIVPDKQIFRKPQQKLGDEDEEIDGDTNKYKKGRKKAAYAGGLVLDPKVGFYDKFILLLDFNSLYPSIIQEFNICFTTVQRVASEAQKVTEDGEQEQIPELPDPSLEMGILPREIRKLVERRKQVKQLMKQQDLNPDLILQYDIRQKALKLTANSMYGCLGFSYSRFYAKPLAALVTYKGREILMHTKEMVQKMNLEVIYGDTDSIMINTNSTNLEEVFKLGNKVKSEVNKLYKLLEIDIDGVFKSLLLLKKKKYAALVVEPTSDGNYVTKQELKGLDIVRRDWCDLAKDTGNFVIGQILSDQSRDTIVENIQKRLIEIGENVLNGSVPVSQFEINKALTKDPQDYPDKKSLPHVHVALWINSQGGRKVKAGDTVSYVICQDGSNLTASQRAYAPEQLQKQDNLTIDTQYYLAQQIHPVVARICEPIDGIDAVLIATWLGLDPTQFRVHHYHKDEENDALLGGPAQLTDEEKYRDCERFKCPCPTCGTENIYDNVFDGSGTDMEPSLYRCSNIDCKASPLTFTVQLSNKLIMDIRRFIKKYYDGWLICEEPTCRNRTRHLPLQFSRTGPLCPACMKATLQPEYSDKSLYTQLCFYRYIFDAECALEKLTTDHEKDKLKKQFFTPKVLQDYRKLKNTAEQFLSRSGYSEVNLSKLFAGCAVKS

[5] = Tmax in dog at 20 mg/kg, po; format: ADME, organism-based, Canis lupus familiaris; parameters: dose 20 mg/kg, route oral; conditions: in vivo
[6] = molecular target: Human immunodeficiency virus type 1 reverse transcriptase (Human immunodeficiency virus 1, UniProt Q72547); assay: Inhibition of HIV1 reverse transcriptase
Method in brief: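 E. coli-expressed HIV-1 RT (1 nM) with 16 μg/ml poly(rA)/oligo(dT)18 and 2 μM α-33P-TTP, 0–100 μM inhibitor. Buffer: 50 mM Tris-HCl pH 7.5, 5 mM MgCl2, 1 mM DTT, 60 μg/ml BSA. Run 1 h at 25°C, then TCA/pyrophosphate precipitation and radioactivity counted. IC50 = 50% inhibition of RT activity.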

[7] = test system: Human immunodeficiency virus 1; assay: Antiviral activity against wild type HIV1; format: functional, organism-based
[8] = test system: Human immunodeficiency virus 1; assay: Antiviral activity against HIV1 isolate with RT V106I, Y181C mutation in Hela-JC-53 cells; format: functional
[9] = test system: Human immunodeficiency virus 1; assay: Antiviral activity against HIV1 isolate with RT V106I, Y181C, F227L mutation in Hela-JC-53 cells; format: functional
[10] = test system: Human immunodeficiency virus 1; assay: Antiviral activity against wild type HIV1 NL4-3 in Hela-JC53 cells in the presence of 40% human serum after 48 hrs; format: functional, organism-based; conditions: Human immunodeficiency virus 1, NL4-3, Hela-JC53, 48 h
Method in brief: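 HeLa-JC53 cells (1.5 × 10^4) infected with VSV-G-pseudotyped NL4-3.Luci.R−E− reporter virus at MOI 0.03, with 1:4 serial compound dilutions. Heat-inactivated human serum added to final 0–50% on a basal 2% FBS medium. Incubated 48 h at 37°C in 5% CO2. Luciferase read-out; EC50 by nonlinear regression.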

[11] = test system: Human immunodeficiency virus 1; assay: Antiviral activity against HIV1 NL4-3 with Y188L mutation in Hela-JC53 cells in the presence of 10% human serum after 48 hrs; format: functional, organism-based; conditions: Human immunodeficiency virus 1, NL4-3, Hela-JC53, 48 h
Method in brief: (§1)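 VSV-G-pseudotyped Y188L NL4-3.Luci.R−E− virus (MOI 0.03) infecting HeLa-JC53 cells (1.5 × 10^4) in phenol red-free DMEM with 2% FBS. Serially diluted compound was added, then heat-inactivated human serum at final 0, 5, 10, 20, 30, 40 or 50%. Cultures ran 48 h at 37°C in 5% CO2, read by Bright-Glo luciferase chemiluminescence. EC50 was taken by nonlinear regression.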

[12] = test system: Human immunodeficiency virus 1; assay: Antiviral activity against HIV1 NL4-3 with Y188L mutation in Hela-JC53 cells in the presence of 20% human serum after 48 hrs; format: functional, organism-based; conditions: Human immunodeficiency virus 1, NL4-3, Hela-JC53, 48 h; method in brief: as §1
[13] = test system: Human immunodeficiency virus 1; assay: Antiviral activity against HIV1 NL4-3 with Y188L mutation in Hela-JC53 cells in the presence of 30% human serum after 48 hrs; format: functional, organism-based; conditions: Human immunodeficiency virus 1, NL4-3, Hela-JC53, 48 h; method in brief: as §1
[14] = Tmax in dog at 10 mg/kg, iv; format: ADME, organism-based, Canis lupus familiaris; parameters: dose 10 mg/kg, route intravenous; conditions: in vivo
[15] = test system: Human immunodeficiency virus 1; assay: Antiviral activity against HIV1 isolate with RT K103N-Y181C mutation; format: functional, organism-based
Method in brief: (§2)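 VSV-G-pseudotyped pNL4-3.Luc.R−E− molecular clones carrying the RT mutations, single-round infection of HeLa-JC53 cells (15,000/well) at MOI 0.03. Compounds serially diluted 1:4 in DMSO then in phenol red-free DMEM with 2% FBS, final DMSO 0.2%. Incubated 48 h at 37°C, 5% CO2. Luciferase read-out by chemiluminescence gives the EC50. Fold change is relative to wt virus, mean of two tests.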

[16] = test system: Human immunodeficiency virus 1; assay: Antiviral activity against HIV1 isolate with RT K103N-K101Q mutation; format: functional, organism-based; method in brief: as §2

NS(=O)(=O)c1ccc(NC(=O)CSc2nnc(Br)n2-c2ccc(C3CC3)c3ccccc23)c(Cl)c1
Activity [1]: inactive | Activity [2]: inactive | Fold change [3]: 1 | Activity [4]: inactive | Tmax [5]: 5.3 h | IC50 [6]: 4 nM | EC50 [7]: 0.14 nM | Fold change [8]: 5.4 | Fold change [9]: 18.7 | EC50 [10]: 9.5 nM | EC50 [11]: 20.7 nM | EC50 [12]: 43.3 nM | EC50 [13]: 45.9 nM | Tmax [14]: 0.28 h | EC50 [15]: 0.23 nM | EC50 [16]: 0.15 nM

— ChEMBL document CHEMBL1142195, “A novel nonnucleoside analogue that inhibits human immunodeficiency virus type 1 isolates resistant to current nonnucleoside reverse transcriptase inhibitors” (Antimicrob Agents Chemother, 2007)
